In ChEMBL document CHEMBL1156735, “Might adrenergic alpha2C-agonists/alpha2A-antagonists become novel therapeutic tools for pain treatment with morphine?” (J Med Chem, 2009):

Tests used:
[1] = biological target: T1, Alpha-2C adrenergic receptor (Homo sapiens) (UniProt P18825); experiment: Intrinsic activity at human Alpha-2C adrenoceptor expressed in CHO cells assessed as extracellular acidification by cytosensor microphysiometry relative to noradrenaline; assay type: cell-based
T1 sequence (whole entry): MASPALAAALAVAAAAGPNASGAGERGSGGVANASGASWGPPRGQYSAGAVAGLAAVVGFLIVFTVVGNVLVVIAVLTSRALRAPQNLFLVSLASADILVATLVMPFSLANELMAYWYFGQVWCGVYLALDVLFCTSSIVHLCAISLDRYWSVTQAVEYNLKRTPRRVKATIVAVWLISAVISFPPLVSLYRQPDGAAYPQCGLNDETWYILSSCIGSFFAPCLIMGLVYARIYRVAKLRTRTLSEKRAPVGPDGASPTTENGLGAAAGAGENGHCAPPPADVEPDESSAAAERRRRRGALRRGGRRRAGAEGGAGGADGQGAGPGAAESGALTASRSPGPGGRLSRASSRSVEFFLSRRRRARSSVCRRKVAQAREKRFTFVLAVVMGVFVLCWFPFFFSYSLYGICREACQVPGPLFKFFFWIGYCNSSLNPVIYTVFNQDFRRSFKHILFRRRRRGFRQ
How it was run: (§1)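 Cytosensor microphysiometry on the same CHO cell lines expressing individual human α2-AR subtypes. pEC50, pKb and intrinsic activity were derived, with ia expressed as a fraction of full agonist (-)-noradrenaline (taken as 1). ia <0.3 was scored not active. Values are mean ± SEM of three to six separate experiments.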

[2] = biological target: T2, Alpha-2B adrenergic receptor (Homo sapiens) (UniProt P18089); experiment: Intrinsic activity at human alpha2B adrenoceptor expressed in CHO cells assessed as extracellular acidification by cytosensor microphysiometry relative to noradrenaline; assay type: cell-based; how it was run: as §1
T2 sequence (whole entry): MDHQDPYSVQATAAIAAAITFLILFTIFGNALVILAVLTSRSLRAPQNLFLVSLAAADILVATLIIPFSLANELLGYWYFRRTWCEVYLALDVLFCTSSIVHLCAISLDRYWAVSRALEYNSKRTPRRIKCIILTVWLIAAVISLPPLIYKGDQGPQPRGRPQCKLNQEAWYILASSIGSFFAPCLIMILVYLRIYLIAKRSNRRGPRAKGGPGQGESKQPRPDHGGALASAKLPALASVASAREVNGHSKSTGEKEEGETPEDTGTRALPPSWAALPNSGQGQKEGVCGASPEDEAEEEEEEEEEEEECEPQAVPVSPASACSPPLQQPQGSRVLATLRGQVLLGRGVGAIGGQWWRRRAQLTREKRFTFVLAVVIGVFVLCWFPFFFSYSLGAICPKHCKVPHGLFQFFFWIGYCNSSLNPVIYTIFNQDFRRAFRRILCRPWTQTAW

[3] = biological target: T3, Alpha-2A adrenergic receptor (Homo sapiens, UniProt P08913); experiment: Displacement of [3H]RX821002 from human alpha2A adrenoceptor expressed in CHO cell membrane after 30 mins by liquid scintillation counting; assay type: cell membranes
T3 sequence (P08913 whole entry): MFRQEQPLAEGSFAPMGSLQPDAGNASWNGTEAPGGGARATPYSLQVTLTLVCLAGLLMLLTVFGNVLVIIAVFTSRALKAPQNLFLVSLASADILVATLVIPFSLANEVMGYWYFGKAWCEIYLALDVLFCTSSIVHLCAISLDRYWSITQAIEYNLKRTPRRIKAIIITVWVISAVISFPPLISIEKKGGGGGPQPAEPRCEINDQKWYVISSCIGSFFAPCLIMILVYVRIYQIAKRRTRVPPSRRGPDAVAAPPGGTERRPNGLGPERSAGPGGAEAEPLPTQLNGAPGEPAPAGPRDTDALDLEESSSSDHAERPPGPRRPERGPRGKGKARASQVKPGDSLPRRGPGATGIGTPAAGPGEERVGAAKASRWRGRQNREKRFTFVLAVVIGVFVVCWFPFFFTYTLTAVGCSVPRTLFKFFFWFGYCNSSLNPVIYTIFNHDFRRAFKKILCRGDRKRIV
How it was run: (§2)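 Competition binding against [3H]RX 821002 on membrane preparations from CHO cells, each line expressing one human α2-AR subtype (α2A, α2B or α2C); affinities reported as pKi.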

[4] = biological target: T4, Alpha-2A adrenergic receptor (Homo sapiens) (UniProt P08913); experiment: Antagonist activity at human alpha2A adrenoceptor expressed in CHO cells assessed as extracellular acidification by cytosensor microphysiometry; assay type: functional, cell-based; how it was run: as §1
T4 sequence (whole entry): T3 sequence (P08913 whole entry)

[5] = biological target: T5, Alpha-2B adrenergic receptor (Homo sapiens, UniProt P18089); experiment: Agonist activity at human alpha2B adrenoceptor expressed in CHO cells assessed as extracellular acidification by cytosensor microphysiometry; assay type: functional, cell-based; how it was run: as §1
T5 sequence (P18089 whole entry): T2 sequence (whole entry)

[6] = biological target: T6, Alpha-2C adrenergic receptor (Homo sapiens, UniProt P18825); experiment: Agonist activity at human Alpha-2C adrenoceptor expressed in CHO cells assessed as extracellular acidification by cytosensor microphysiometry; assay type: functional, cell-based; how it was run: as §1
T6 sequence (P18825 whole entry): T1 sequence (whole entry)

[7] = biological target: T6, Alpha-2C adrenergic receptor; experiment: Displacement of [3H]RX821002 from human Alpha-2C adrenoceptor expressed in CHO cell membrane after 30 mins by liquid scintillation counting; assay type: cell membranes; how it was run: as §2
[8] = biological target: T5, Alpha-2B adrenergic receptor; experiment: Displacement of [3H]RX821002 from human alpha2B adrenoceptor expressed in CHO cell membrane after 30 mins by liquid scintillation counting; assay type: cell membranes; how it was run: as §2

NC[C@H](O)c1ccc(O)c(O)c1
Intrinsic activity [1]: 1
Intrinsic activity [2]: 1

c1ccc(C2CC2)c(OCC2=NCCN2)c1 [CIRAZOLINE]
Ki [3]: 58.9 nM
pKb [4]: 6.4
EC50 [5]: 1000 nM
Intrinsic activity [1]: 0.8
Intrinsic activity [2]: 1
EC50 [6]: 398 nM
Ki [7]: 550 nM
Ki [8]: 525 nM
